In ChEMBL document CHEMBL3867423, “New imidazolidineiminothione derivatives: Synthesis, spectral characterization and evaluation of antitumor, antiviral, antibacterial and antifungal activities” (Eur J Med Chem, 2016):
Converted amounts (≈) assume the structure as drawn.

Columns and labels:
Pseudomonas aeruginosa [1] = test: Antibacterial activity against Pseudomonas aeruginosa ATCC 25619 after 24 hrs by two-fold serial dilution method; type: functional; conditions: ATCC 25619, 24 h
How it was run: (§1)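 Two-fold serial dilutions of DMSO stock in adjusted Mueller-Hinton broth, final 100 to 0.78 µg/ml. Bacteria pre-grown in nutrient broth, fungi in malt extract broth (48 h). Each 5 ml tube given 0.1 ml inoculum (1×10⁸ CFU/ml bacteria, 1×10⁶ CFU/ml fungi), incubated 37 °C 24 h. MIC taken as lowest concentration with no growth; triplicate, averaged.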

Escherichia coli = test: Antibacterial activity against Escherichia coli ATCC 10536 at 5 mg after 24 hrs by agar well diffusion assay; type: functional; conditions: ATCC 10536, 24 h, read-out: DIZ
How it was run: (§2)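 Agar well diffusion. 100 µL inoculum (1×10⁸ CFU/mL bacteria, 1×10⁶ CFU/mL yeast) spread on nutrient agar (bacteria) or Sabouraud dextrose agar (fungi). 10 mm wells loaded with 100 µL of 5 mg/mL compound in DMSO. DMSO as negative control. Erythromycin (bacteria) or […] (fungi) at 5 mg/ml as standards. Plates incubated 24 h at 37 °C. Inhibition zone diameter (mm) measured, mean of triplicate.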

Coxsackievirus B4 = test: Antiviral activity against human Coxsackie virus B4 infected in African green monkey Vero cells by plaque formation assay; type: functional; design: concentration or dose not given beside the values
Micrococcus luteus [2] = test: Antibacterial activity against Sarcina lutea after 24 hrs by two-fold serial dilution method; type: functional; how it was run: as §1
Micrococcus luteus [3] = test: Antibacterial activity against Micrococcus luteus ATCC 10240 after 24 hrs by two-fold serial dilution method; type: functional; conditions: ATCC 10240, 24 h; how it was run: as §1
Candida albicans [4] = test: Antifungal activity against Candida albicans IMRU 3669 at 5 mg after 24 hrs by agar well diffusion assay; type: functional; conditions: IMRU 3669, 24 h, read-out: DIZ; how it was run: as §2
Bacillus pumilus [5] = test: Antibacterial activity against Bacillus pumilus at 5 mg after 24 hrs by agar well diffusion assay; type: functional; conditions: read-out: DIZ; how it was run: as §2
[6] = Cytotoxicity against human HCT116 cells assessed as decrease in cell viability after 48 hrs by SRB assay; type: functional, cell-based; conditions: hct-116
How it was run: (§3)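 SRB assay. Cells seeded at 10⁴ per well and allowed to attach for 24 h. Exposed to 0, 5, 12.5, 25 and 50 µg/mL, triplicate wells per dose, for 48 h at 37 °C in 5% CO₂. Cells fixed and SRB-stained; excess dye removed with acetic acid, bound dye recovered in Tris-EDTA and read on an ELISA reader. IC50 read from the surviving-fraction curve.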

Bacillus subtilis = test: Antibacterial activity against Bacillus subtilis NCTC 10400 at 5 mg after 24 hrs by agar well diffusion assay; type: functional; conditions: NCTC 10400, 24 h, read-out: DIZ; how it was run: as §2
Human alphaherpesvirus 1 = test: Antiviral activity against HSV1 infected in African green monkey Vero cells by plaque formation assay; type: functional; design: concentration or dose not given beside the values
Micrococcus luteus [7] = test: Antibacterial activity against Micrococcus luteus ATCC 10240 at 5 mg after 24 hrs by agar well diffusion assay; type: functional; conditions: ATCC 10240, 24 h, read-out: DIZ; how it was run: as §2
[8] = Cytotoxicity against human MCF7 cells assessed as decrease in cell viability after 48 hrs by SRB assay; type: functional, cell-based; design: unit not given here; how it was run: as §3
Candida albicans [9] = test: Antifungal activity against Candida albicans IMRU 3669 after 24 hrs by two-fold serial dilution method; type: functional; conditions: IMRU 3669, 24 h; how it was run: as §1
Bacillus pumilus [10] = test: Antibacterial activity against Bacillus pumilus after 24 hrs by two-fold serial dilution method; type: functional; how it was run: as §1
Hepatovirus A = test: Antiviral activity against Hepatitis A virus infected in African green monkey Vero cells by plaque formation assay; type: functional; design: concentration or dose not given beside the values
[11] = Cytotoxicity against human PC3 cells assessed as decrease in cell viability after 48 hrs by SRB assay; type: functional, cell-based; conditions: pc-3; how it was run: as §3
[12] = Cytotoxicity against human HepG2 cells assessed as decrease in cell viability after 48 hrs by SRB assay; type: functional, cell-based; how it was run: as §3
Pseudomonas aeruginosa [13] = test: Antibacterial activity against Pseudomonas aeruginosa ATCC 25619 at 5 mg after 24 hrs by agar well diffusion assay; type: functional; conditions: ATCC 25619, 24 h, read-out: DIZ; how it was run: as §2
Micrococcus luteus [14] = test: Antibacterial activity against Sarcina lutea at 5 mg after 24 hrs by agar well diffusion assay; type: functional; conditions: read-out: DIZ; how it was run: as §2
Aspergillus niger = test: Antifungal activity against Aspergillus niger at 5 mg after 24 hrs by agar well diffusion assay; type: functional; conditions: read-out: DIZ; how it was run: as §2
[15] = Antifungal activity against Penicillium chrysogenum at 5 mg after 24 hrs by agar well diffusion assay; type: functional; how it was run: as §2

| Compound | zone of inhibition at 5000 µg/disc (Escherichia coli) | Activity (Coxsackievirus B4) | zone of inhibition at 5000 µg/disc (Candida albicans [4]) | zone of inhibition at 5000 µg/disc (Bacillus pumilus [5]) | IC50 [6] | zone of inhibition at 5000 µg/disc (Bacillus subtilis) | Activity (Human alphaherpesvirus 1) | zone of inhibition at 5000 µg/disc (Micrococcus luteus [7]) | IC50 [8] | Activity (Hepatovirus A) | IC50 [11] | IC50 [12] | zone of inhibition at 5000 µg/disc (Pseudomonas aeruginosa [13]) | zone of inhibition at 5000 µg/disc (Micrococcus luteus [14]) | zone of inhibition at 5000 µg/disc (Aspergillus niger) | inhibition zone (IZ) [15] | also measured |
| --- | --- | --- | --- | --- | --- | --- | --- | --- | --- | --- | --- | --- | --- | --- | --- | --- | --- |
| COc1ccc(OC)c(N2C(=O)N(c3ccc(SC)cc3)C(=N)C2=S)c1 | 29 mm | 18.5% | 27 mm | 20 mm | 0.05 µg | 29 mm | 85.7% | 17 mm | 0.028 | 0% | 0.047 µg | 0.029 µg | 25 mm | 31 mm | 20 mm | 22 mm | MIC (Pseudomonas aeruginosa [1]): 0.78 µg/mL (≈ 2.01 µM); MIC (Micrococcus luteus [2]): 6.25 µg/mL (≈ 16.1 µM); MIC (Micrococcus luteus [3]): 6.25 µg/mL (≈ 16.1 µM); MIC (Candida albicans [9]): 6.25 µg/mL (≈ 16.1 µM); MIC (Bacillus pumilus [10]): 6.25 µg/mL (≈ 16.1 µM) |
| N=C1C(=S)N(c2cc(Cl)cc(Cl)c2)C(=O)N1c1ccc(Cl)c(C(F)(F)F)c1 | 18 mm | 0% | 22 mm | 21 mm | 0.044 µg | 20 mm | 9.6% | 21 mm | 0.024 | 0% | 0.039 µg | 0.028 µg | 21 mm | 23 mm | 12 mm | 20 mm | – |
| Cc1ccc(F)cc1N1C(=N)C(=S)N(c2ccc(Br)cc2)C1=O | 20 mm | 0% | 22 mm | 21 mm | – | 22 mm | 43.1% | 22 mm | – | 36.2% | – | – | 21 mm | 23 mm | 20 mm | 21 mm | – |
| N=C1C(=S)N(c2cc(Cl)cc(Cl)c2)C(=O)N1c1cc(Cl)c(Cl)cc1Cl | 27 mm | 20.6% | 21 mm | 21 mm | 0.015 µg | 27 mm | 96.7% | 16 mm | 0.015 | 80.3% | 0.017 µg | 0.017 µg | 18 mm | 21 mm | 15 mm | 20 mm | – |
| COc1ccc(N2C(=O)N(c3cccc(Cl)c3)C(=N)C2=S)c(OC)c1 | 20 mm | 2.3% | 27 mm | 17 mm | 0.023 µg | 20 mm | 47.4% | 14 mm | 0.02 | 36.2% | 0.031 µg | 0.012 µg | 16 mm | 28 mm | 18 mm | 20 mm | – |
| COc1ccc(OC)c(N2C(=O)N(c3ccc(C)cc3)C(=N)C2=S)c1 | 16 mm | 0% | 17 mm | 20 mm | 0.014 µg | 16 mm | 50.2% | 17 mm | 0.015 | 30.7% | 0.048 µg | 0.037 µg | 14 mm | 26 mm | 16 mm | 17 mm | – |
| Cc1ccc(N2C(=N)C(=S)N(c3cc(Cl)cc(Cl)c3)C2=O)cc1 | 16 mm | 43.6% | 21 mm | 20 mm | 0.053 µg | 16 mm | 71.6% | 17 mm | 0.009 | 66% | 0.035 µg | 0.014 µg | 16 mm | 28 mm | 18 mm | 19 mm | – |
| N=C1C(=S)N(c2cc(Cl)cc(Cl)c2)C(=O)N1c1c(Cl)cccc1Cl | 19 mm | 0% | 23 mm | 17 mm | 0.039 µg | 19 mm | 33.6% | 16 mm | 0.02 | 70.2% | 0.064 µg | 0.039 µg | 17 mm | 27 mm | 15 mm | 18 mm | – |
| CC[C@H]1OC(=O)[C@H](C)[C@@H](O[C@H]2C[C@@](C)(OC)[C@@H](O)[C@H](C)O2)[C@H](C)[C@@H](O[C@@H]2O[C@H](C)C[C@H](N(C)C)[C@H]2O)[C@](C)(O)C[C@@H](C)C(=O)[C@H](C)[C@@H](O)[C@]1(C)O [ERYTHROMYCIN] | 37 mm | – | – | 32 mm | – | 40 mm | – | 32 mm | – | – | – | – | 30 mm | 44 mm | – | – | – |
| N=C1C(=S)N(c2cc(Cl)cc(Cl)c2)C(=O)N1c1cccc(Cl)c1 | 30 mm | 41.6% | 24 mm | 15 mm | 0.041 µg | 30 mm | 36.4% | 16 mm | 0.011 | 100% | 0.031 µg | 0.025 µg | 0 mm | 24 mm | 16 mm | 21 mm | – |
| COc1ccc(OC)c(N2C(=O)N(c3ccc4c(c3)Cc3ccccc3-4)C(=N)C2=S)c1 | 18 mm | 0% | 14 mm | 17 mm | 0.047 µg | 12 mm | 32.4% | 16 mm | 0.052 | 29.9% | 0.056 µg | 0.048 µg | 0 mm | 24 mm | 14 mm | 18 mm | – |
| COc1cccc2c1C(=O)c1c(O)c3c(c(O)c1C2=O)C[C@@](O)(C(=O)CO)C[C@@H]3O[C@H]1C[C@H](N)[C@H](O)[C@H](C)O1 [DOXORUBICIN] | – | – | – | – | 0.007 µg | – | – | – | – | – | 0.008 µg | 0.007 µg | – | – | – | – | – |
| Cc1ncc([N+](=O)[O-])n1CCO [METRONIDAZOLE] | – | – | 27 mm | – | – | – | – | – | – | – | – | – | – | – | 33 mm | 25 mm | – |
| N=C1C(=S)N(c2ccccc2)C(=O)N1c1c(Cl)cccc1Cl | 18 mm | 0% | 23 mm | 18 mm | – | 18 mm | 33.3% | 14 mm | – | 0% | – | – | 15 mm | 26 mm | 17 mm | 16 mm | – |
